Here are results for 16 compounds from ChEMBL document CHEMBL3853321, “Optimization of Platelet-Derived Growth Factor Receptor (PDGFR) Inhibitors for Duration of Action, as an Inhaled Therapy for Lung Remodeling in Pulmonary Arterial Hypertension” (J Med Chem, 2016).

Molecules are shown by their SMILES. Values after ≈ are worked out from the molar mass of the structure shown. Active and inactive are the calls of the source. No cut-off for these calls is given here.

The nature of data set [1]: Transcellular permeability of the compound by PAMPA. It counts as ADME. (In general: PAMPA measures passive passage across an artificial lipid membrane.)
Data set [2] is described as follows: Solubility of the compound using 10%PEG200/[…]D5W by high-throughput assay. It counts as physicochemical. Put shortly: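 Solubility determined in the intratracheal dosing vehicle, 10% PEG200/[…] D5W.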
Data set [3] has as its system Rattus norvegicus. Description: In vivo receptor occupancy at PDGFR-beta kinase domain in rat lung at 1 mg/kg, it measured after 7 hrs by immunoprecipitation assay. It counts as functional.
Data set [4] in a line: Drug uptake in rat lung at 1 mg/kg, it at 7 hrs. It counts as ADME, organism-based. Particulars: inhaled or intranasal, read-out: Drug uptake. Put shortly: (§1)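 Single intratracheal dose as a solution in 10% PEG200/[…] D5W vehicle; compound concentration measured in lung tissue at 7 h or 24 h after dosing.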
Data set [5] in a line: Drug uptake in blood of rat monocrotaline model of pulmonary arterial hypertension at 100 mg/kg, po. It counts as ADME, organism-based. Particulars: in vivo, read-out: Drug uptake.
For data set [6], the system named is Rattus norvegicus. Put plainly: Anti-remodeling activity in rat monocrotaline model of pulmonary arterial hypertension assessed as reduction in MCT-induced muscularization of small blood vessels in lung at 100 mg/kg, po administered once daily for 7 days by histological analysis.
Data set [7] concerns Rattus norvegicus. Put plainly: In vivo receptor occupancy at PDGFR-beta kinase domain in rat lung at 0.4 mg/kg, it measured after 7 hrs by immunoprecipitation assay. It counts as functional.
Data set [8] in a line: Drug uptake in rat lung at 0.4 mg/kg, it at 7 hrs. It counts as ADME, organism-based. As to conditions: inhaled or intranasal, read-out: Drug uptake. A digest of the protocol:
as §1

In data set [9] the target is Voltage-gated inwardly rectifying potassium channel KCNH2 (Homo sapiens, UniProt Q12809). Description: Inhibition of human ERG.
The target in data set [10] is T1, Muscarinic acetylcholine receptor M1 (Homo sapiens, UniProt P11229).
T1 sequence (P11229 whole entry): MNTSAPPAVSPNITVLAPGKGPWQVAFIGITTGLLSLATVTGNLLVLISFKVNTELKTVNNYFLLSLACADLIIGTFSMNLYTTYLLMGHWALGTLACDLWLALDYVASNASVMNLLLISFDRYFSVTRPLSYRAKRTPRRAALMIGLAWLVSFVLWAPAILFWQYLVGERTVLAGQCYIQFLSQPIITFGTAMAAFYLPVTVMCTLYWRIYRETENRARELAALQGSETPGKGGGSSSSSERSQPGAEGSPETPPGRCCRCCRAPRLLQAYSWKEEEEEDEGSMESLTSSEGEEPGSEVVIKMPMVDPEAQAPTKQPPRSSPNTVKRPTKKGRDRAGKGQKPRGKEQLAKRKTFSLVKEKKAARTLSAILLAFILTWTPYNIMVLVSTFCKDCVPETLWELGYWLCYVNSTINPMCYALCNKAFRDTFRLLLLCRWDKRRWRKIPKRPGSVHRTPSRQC
Description: Inhibition of M1 receptor (unknown origin).

Data set [11] concerns the target Histamine H3 receptor (Homo sapiens, UniProt Q9Y5N1). Put plainly: Inhibition of H3 receptor (unknown origin).
In data set [12] the test system is Rattus norvegicus. Put plainly: In vivo receptor occupancy at PDGFR-beta kinase domain in rat lung at 0.1 mg/kg, it measured after 7 hrs by immunoprecipitation assay. It counts as functional.
Data set [13] can be described thus: Drug uptake in rat lung at 0.1 mg/kg, it at 7 hrs. It is filed as ADME, organism-based. Particulars: inhaled or intranasal, read-out: Drug uptake. Put shortly:
as §1

Data set [14] relates to Rattus norvegicus. Put plainly: In vivo receptor occupancy at PDGFR-beta kinase domain in rat lung at 0.1 mg/kg, it measured after 24 hrs by immunoprecipitation assay. It counts as functional.
Data set [15] in a line: Drug uptake in rat lung at 0.1 mg/kg, it at 24 hrs. Particulars: inhaled or intranasal, read-out: Drug uptake. It is filed as ADME, organism-based. A digest of the protocol: as §1
Data set [16] is described as follows: Drug uptake in blood of rat monocrotaline model of pulmonary arterial hypertension at 0.01 mg/kg, it. It is filed as ADME, organism-based. Particulars: in vivo, inhaled_or_intranasal, read-out: Drug uptake.
Data set [17] in a line: Drug uptake in blood of rat monocrotaline model of pulmonary arterial hypertension at 0.03 mg/kg, it. It counts as ADME, organism-based. As to conditions: in vivo, inhaled_or_intranasal, read-out: Drug uptake.
A short description of data set [18]: Drug uptake in blood of rat monocrotaline model of pulmonary arterial hypertension at 0.1 mg/kg, it. Particulars: in vivo, inhaled_or_intranasal, read-out: Drug uptake. It counts as ADME, organism-based.
Data set [19] can be described thus: Half life in rat. It counts as ADME. Particulars: in vivo.
A short description of data set [20]: Oral bioavailability in it dosed rat. It is filed as ADME, organism-based. As to conditions: in vivo.
Data set [21] has as its system Rattus norvegicus. Put plainly: Anti-remodeling activity in rat monocrotaline model of pulmonary arterial hypertension assessed as reduction in MCT-induced muscularization of small blood vessels in lung at 0.03 mg/kg, it administered twice daily for 7 days by histological analysis relative to control. It is filed as functional. The arrangement: scale not given: the % may be the effect or the level left. Put shortly: (§2)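 Rats given monocrotaline two weeks beforehand so pathology develops; compound then given intratracheally twice daily for seven days (therapeutic mode). Read-out: percentage of fully muscularized small pulmonary vessels; group values given as mean with SEM.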

The test system of data set [22] is Rattus norvegicus. Description: Anti-remodeling activity in it dosed rat monocrotaline model of pulmonary arterial hypertension assessed as reduction in MCT-induced muscularization of small blood vessels in lung administered twice daily for 7 days by histological analysis. It counts as functional. Particulars: 168 h, read-out: MED. Put shortly:
as §2

Data set [23] addresses Platelet-derived growth factor receptor alpha (Homo sapiens, UniProt P16234). Put plainly: Inhibition of PDGFRalpha kinase domain (unknown origin) assessed as reduction in probe peptide substrate phosphorylation by capillary electrophoresis.
For data set [24], the system named is Rattus norvegicus. Put plainly: In vivo receptor occupancy at PDGFR-beta kinase domain in rat lung at 0.4 mg/kg, it measured after 24 hrs by immunoprecipitation assay. It is filed as functional.
Data set [25] is described as follows: Drug uptake in rat lung at 0.4 mg/kg, it at 24 hrs. It counts as ADME, organism-based. As to conditions: inhaled or intranasal, read-out: Drug uptake. Put shortly: as §1

One may read the solubility as the dissolved amount per volume that the medium holds. What is called IC50 is the concentration needed to halve the response being measured. In general, half-life refers to the time in which the quantity being followed falls by half. As usually defined, the bioavailability is dose-corrected exposure relative to a reference, in per cent.

Histamine H3 receptor, sequence (Q9Y5N1 whole entry, the tested form may be a part): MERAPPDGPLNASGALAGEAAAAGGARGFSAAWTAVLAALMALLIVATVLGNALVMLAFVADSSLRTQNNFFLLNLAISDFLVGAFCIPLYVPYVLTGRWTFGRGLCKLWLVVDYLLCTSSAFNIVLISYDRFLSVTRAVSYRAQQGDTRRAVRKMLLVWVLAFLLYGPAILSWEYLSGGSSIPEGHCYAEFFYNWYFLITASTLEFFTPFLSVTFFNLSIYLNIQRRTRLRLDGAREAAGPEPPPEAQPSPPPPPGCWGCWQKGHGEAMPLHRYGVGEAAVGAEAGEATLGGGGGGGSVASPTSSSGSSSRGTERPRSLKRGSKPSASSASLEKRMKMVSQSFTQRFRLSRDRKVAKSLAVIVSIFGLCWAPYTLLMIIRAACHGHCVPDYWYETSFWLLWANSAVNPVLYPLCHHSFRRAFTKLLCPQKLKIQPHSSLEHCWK
Voltage-gated inwardly rectifying potassium channel KCNH2, sequence (Q12809 whole entry): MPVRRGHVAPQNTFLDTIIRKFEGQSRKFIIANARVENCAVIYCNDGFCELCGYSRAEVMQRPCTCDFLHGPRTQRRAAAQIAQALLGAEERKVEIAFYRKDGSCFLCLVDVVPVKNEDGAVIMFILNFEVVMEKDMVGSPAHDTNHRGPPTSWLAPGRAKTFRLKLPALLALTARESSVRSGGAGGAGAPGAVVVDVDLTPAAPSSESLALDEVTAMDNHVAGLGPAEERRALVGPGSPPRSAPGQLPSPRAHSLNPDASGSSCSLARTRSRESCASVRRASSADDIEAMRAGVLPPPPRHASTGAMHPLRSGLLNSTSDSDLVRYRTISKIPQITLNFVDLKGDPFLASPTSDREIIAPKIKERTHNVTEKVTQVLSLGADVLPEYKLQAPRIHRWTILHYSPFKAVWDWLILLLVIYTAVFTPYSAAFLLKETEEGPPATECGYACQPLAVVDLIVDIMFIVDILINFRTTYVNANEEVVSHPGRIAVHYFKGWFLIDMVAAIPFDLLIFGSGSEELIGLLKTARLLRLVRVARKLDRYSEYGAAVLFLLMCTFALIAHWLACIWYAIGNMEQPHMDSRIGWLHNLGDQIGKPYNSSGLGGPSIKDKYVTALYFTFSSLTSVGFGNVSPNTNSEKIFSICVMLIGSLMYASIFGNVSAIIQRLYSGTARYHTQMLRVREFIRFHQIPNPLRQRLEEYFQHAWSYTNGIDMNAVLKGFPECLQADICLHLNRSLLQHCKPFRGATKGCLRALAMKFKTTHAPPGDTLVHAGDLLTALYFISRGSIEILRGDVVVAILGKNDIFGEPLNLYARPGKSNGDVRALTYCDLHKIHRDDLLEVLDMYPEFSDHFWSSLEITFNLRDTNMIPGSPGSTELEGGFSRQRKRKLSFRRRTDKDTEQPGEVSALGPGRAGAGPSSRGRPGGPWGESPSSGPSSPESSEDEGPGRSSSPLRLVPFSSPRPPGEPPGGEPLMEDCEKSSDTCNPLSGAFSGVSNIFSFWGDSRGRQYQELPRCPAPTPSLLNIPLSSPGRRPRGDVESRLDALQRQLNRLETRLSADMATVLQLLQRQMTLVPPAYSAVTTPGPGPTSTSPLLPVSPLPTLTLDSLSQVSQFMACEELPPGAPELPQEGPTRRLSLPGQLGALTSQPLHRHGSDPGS
Platelet-derived growth factor receptor alpha, sequence (P16234 whole entry, the tested form may be a part): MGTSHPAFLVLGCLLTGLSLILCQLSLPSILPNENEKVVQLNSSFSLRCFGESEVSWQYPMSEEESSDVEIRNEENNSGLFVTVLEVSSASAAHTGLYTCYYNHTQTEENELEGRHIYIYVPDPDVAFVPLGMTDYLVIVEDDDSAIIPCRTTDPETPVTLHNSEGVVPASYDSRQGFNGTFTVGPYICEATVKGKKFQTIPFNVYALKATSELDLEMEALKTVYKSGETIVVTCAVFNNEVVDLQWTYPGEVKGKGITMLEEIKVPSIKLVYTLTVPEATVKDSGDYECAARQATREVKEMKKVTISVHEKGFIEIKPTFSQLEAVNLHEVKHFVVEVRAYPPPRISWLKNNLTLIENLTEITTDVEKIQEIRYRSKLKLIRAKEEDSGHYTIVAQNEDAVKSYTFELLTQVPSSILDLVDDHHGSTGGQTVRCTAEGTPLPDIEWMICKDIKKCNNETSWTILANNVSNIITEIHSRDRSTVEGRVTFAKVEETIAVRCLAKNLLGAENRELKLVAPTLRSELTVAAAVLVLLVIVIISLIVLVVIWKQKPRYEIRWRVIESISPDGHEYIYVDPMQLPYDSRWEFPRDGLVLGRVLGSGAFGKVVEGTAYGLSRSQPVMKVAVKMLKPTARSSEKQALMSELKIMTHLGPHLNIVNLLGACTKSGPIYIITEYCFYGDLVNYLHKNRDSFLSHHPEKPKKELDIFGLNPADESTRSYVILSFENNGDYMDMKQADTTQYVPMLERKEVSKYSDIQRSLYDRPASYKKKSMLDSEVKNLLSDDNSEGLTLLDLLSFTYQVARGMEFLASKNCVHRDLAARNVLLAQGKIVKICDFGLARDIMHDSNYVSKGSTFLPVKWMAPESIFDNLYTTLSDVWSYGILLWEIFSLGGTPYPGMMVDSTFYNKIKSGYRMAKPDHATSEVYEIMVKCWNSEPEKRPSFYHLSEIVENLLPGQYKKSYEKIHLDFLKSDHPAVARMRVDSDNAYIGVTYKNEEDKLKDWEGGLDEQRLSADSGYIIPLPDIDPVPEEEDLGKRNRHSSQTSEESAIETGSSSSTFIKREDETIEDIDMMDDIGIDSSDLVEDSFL

Compound `Cn1nccc1-c1ccn2c(C(=O)Nc3cc(C(=O)NCc4ccc(F)c(F)c4)ccc3F)cnc2c1` displayed a permeability in data set [1] of 11%. In addition, the solubility in [2] was less than 10 µg/mL. In data set [3], this compound came in with an Occ of 27%. The concentration at 7 h in [4] was 276000 nM.

In data set [1], `CN(CCNC(=O)c1ccc(F)c(NC(=O)c2cnc3cc(-c4ccnn4C)ccn23)c1)C(C)(C)C` came in with a permeability of 0%.

On to `CN1CCN(c2ccccc2CNC(=O)c2ccc(F)c(NC(=O)c3cnc4cc(-c5cccnc5)ccn34)c2)CC1`, for which, in [1], the permeability was determined as 23%.

Consider `Cc1ccc(NC(=O)c2ccc(CN3CCN(C)CC3)cc2)cc1Nc1nccc(-c2cccnc2)n1` [IMATINIB], for which, in data set [5], the concentration came out at 306000 nM. The outcome in [6] was Active.

`CN1CCN(c2ccccc2CNC(=O)c2ccc(F)c(NC(=O)c3cnn4cc(-c5ccnn5C)ccc34)c2)CC1` gave a permeability in data set [1] of 70%. Further, the solubility in [2] is more than 1000 µg/mL. Moreover, in data set [7], the Occ is given as 29%. Besides, the concentration at 7 h in [8] stood at 221 nM.

With `Cc1ncc(C(=O)NCCN2CCCC2(C)C)cc1NC(=O)c1cnn2cc(-c3cnn(C)c3)ccc12`, in [1], the permeability stood at 4.7%. Also, the values for the IC50 in [9], in data set [10] and in data set [11] were more than 30 µM, 5 µM and 5 µM, respectively. For the same compound, the solubility in data set [2] is more than 1000 µg/mL. The figures for the Occ in data set [12] and in data set [14] were 88% and 81%, respectively. The concentration at 7 h in data set [13] came out at 1300 nM. Besides, the concentration at 24 h in [15] was 680 nM. Also, the concentration in [16] came to 210 nM; in data set [17] it was 750 nM; in [18] it was 1900 nM. The compound also showed a half-life in [19] of 14 h. In [20], this compound had a bioavailability of 90%. The Activity in data set [21] is reported as 14.3%. For the same compound, in data set [22], the minimal effective dose is 0.03 mg/kg.

`Cn1nccc1-c1ccn2c(C(=O)Nc3cc(C(=O)NCC4CCC(C)(C)O4)ccc3F)cnc2c1` (centres undefined) showed a permeability in data set [1] of 81%.

Consider `CN1CCN(c2ccccc2CNC(=O)c2ccc(F)c(NC(=O)c3cnc4cc(-c5cc[nH]n5)ccn34)c2)CC1`, for which, in data set [1], the permeability is listed as 0%. Also, the IC50 in [23] was less than 0.0001 µM.

Consider `CCN(CCNC(=O)c1ccc(F)c(NC(=O)c2cnc3cc(-c4ccnn4C)ccn23)c1)C(C)(C)C`, for which the permeability in data set [1] came out at 23%.

In [1], `CN1CCN(c2ccccc2CNC(=O)c2ccc(F)c(NC(=O)c3cnc4ccccn34)c2)CC1` had a permeability of 83.1%.

Turning to `CN1CCN(c2ccccc2CNC(=O)c2ccc(F)c(NC(=O)c3cnc4cc(-c5cnn(C)c5)ccn34)c2)CC1`, the permeability in [1] is 26.3%.

In the case of `Cn1nccc1-c1ccn2c(C(=O)Nc3cc(C(=O)NCCN4CCCC4(C)C)ccc3F)cnc2c1`, the permeability in data set [1] is listed as 0.6%.

In [1], `Cc1ncc(C(=O)NCc2ccccc2N2CCN(C)CC2)cc1NC(=O)c1cnn2cc(-c3ccnn3C)ccc12` displayed a permeability of 17%. This compound also gave a solubility in data set [2] of more than 1000 µg/mL. The compound further gave an Occ in data set [7] of 83%. The concentration at 7 h in data set [8] was determined as 3950 nM.

The compound `C[C@@H]1CCC[C@H](C)N1CCNC(=O)c1ccc(F)c(NC(=O)c2cnc3cc(-c4ccnn4C)ccn23)c1` gave a permeability in [1] of 5.4%. The compound further yielded a solubility in data set [2] of 590 µg/mL (≈ 1140 µM). Further, the Occ in data set [12] was determined as 75%; in [14] it was 0%. The concentration at 7 h in [13] is 302 nM. For the same compound, in data set [15], the concentration at 24 h stood at 44 nM.

In [1], `CN1CCN(c2ccccc2CNC(=O)c2ccc(F)c(NC(=O)c3cnc4cc(-c5ccnn5C)ccn34)c2)CC1` yielded a permeability of 4.8%. The compound further came in with a solubility in data set [2] of 770 µg/mL (≈ 1360 µM). The Occ in data set [12] is given as 54%; in [7] it was 70%; in data set [24], 9%. For the same compound, the concentration at 7 h in data set [13] and in [8] was 687 nM throughout. The concentration at 24 h in data set [25] was determined as 60 nM.

`Cn1cc(-c2ccn3c(C(=O)Nc4cc(C(=O)NCCN5CCCC5(C)C)ccc4F)cnc3c2)cn1` yielded a permeability in [1] of 0.7%. The compound further gave a solubility in [2] of more than 1000 µg/mL. Moreover, the Occ in data set [12] was found to be 82%; in [14], 51%. Moreover, in data set [13], the concentration at 7 h was determined as 1030 nM. Also, in [15], the concentration at 24 h amounted to 420 nM.
